Experimental findings from ChEMBL document CHEMBL4613307, “Sigma Receptor Ligands Carrying a Nitric Oxide Donor Nitrate Moiety: Synthesis, In Silico, and Biological Evaluation” (ACS Med Chem Lett, 2020) are described below.

The test system of data set [1] is MCF7. Put plainly: Cytotoxicity against human MCF7 cells assessed as reduction in cell viability after 24 hrs by MTT assay. It is filed as functional, cell-based. The following applies: MCF7, 24 h. In short, it runs like this: (§1)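 MTT viability assay in Caco-2, MCF-7 and HFF-1 cells; top tested concentration 100 μM. IC50 given as mean ± SD of at least two experiments run in quadruplicate.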

Data set [2] has as its system MCF7. Put plainly: Cytotoxicity against human MCF7 cells assessed as reduction in cell viability at 100 uM after 24 hrs by MTT assay relative to control. The format is functional.
Data set [3] deals with T1, Sigma intracellular receptor 2 (Homo sapiens, UniProt Q5BJF2). Put plainly: Displacement of [3H]-di-o-tolylguanidine from sigma2 receptor (unknown origin) incubated for 1 hr in presence of (+)SKF10047 by liquid scintillation counting method. In short, it runs like this:
(§2)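 Radioligand binding at σ1 and σ2 receptors, with [3H]DTG as the σ2 radioligand. Ki given as mean ± SD of at least two experiments run in triplicate.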

For data set [4], the target named is Sigma non-opioid intracellular receptor 1 (Cavia porcellus, UniProt Q60492). Put plainly: Displacement of [3H]-(+)-pentazocine from sigma1 receptor in guinea pig brain membranes incubated for 1 hr by liquid scintillation counting method. It is filed as cell membranes, Membrane. In short, it runs like this: as §2
Background: Loss of bound radioactivity is the signal in a displacement assay; it reports binding, not function.

Data set [5] deals with T1, Sigma intracellular receptor 2. Briefly: Displacement of [3H]-di-o-tolylguanidine from sigma2 receptor (unknown origin) at 10 uM incubated for 1 hr in presence of (+)SKF10047 by liquid scintillation counting method relative to control.
Data set [6] concerns the target Sigma non-opioid intracellular receptor 1 (Cavia porcellus) (UniProt Q60492). Briefly: Displacement of [3H]-(+)-pentazocine from sigma1 receptor in guinea pig brain membranes at 10 uM incubated for 1 hr by liquid scintillation counting method relative to control. It is filed as cell membranes. The settings on record: Membrane.
Data set [7] can be described thus: Drug metabolism in Tris-HCl buffer assessed as amount of nitrite released at 100 uM and 37 degree C after 30 mins in presence of nitrate reductase and NADPH by Griess reagent based spectrophotometric analysis. The format is physicochemical. The settings on record: 0.5 h. In short, it runs like this:
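Test agents at 100 μM incubated in Tris-HCl buffer at 37 °C for 30 min; total nitrite measured with Griess reagent.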
(The Griess reaction detects nitrite, a stable product of nitric oxide.)

In data set [8] the test system is HFF-1. Briefly: Cytotoxicity against human HFF1 cells assessed as reduction in cell viability at 100 uM after 24 hrs by MTT assay relative to control. The following applies: hff-1, 24 h. It is filed as cell-based. On the technique in general: Tetrazolium assays rely on reduction of a dye to a coloured formazan, in cell work by metabolically active cells.
The subject of data set [9] is Caco-2. Put plainly: Cytotoxicity against human Caco2 cells assessed as reduction in cell viability after 24 hrs by MTT assay. It is filed as functional, cell-based. The following applies: Caco-2, 24 h. In short, it runs like this:
as §1

Data set [10] concerns HFF-1. Put plainly: Cytotoxicity against human HFF1 cells assessed as reduction in cell viability after 24 hrs by MTT assay. The format is cell-based. The following applies: HFF-1, 24 h. In short, it runs like this: as §1
In data set [11] the test system is Caco-2. Briefly: Cytotoxicity against human Caco2 cells assessed as reduction in cell viability at 100 uM after 24 hrs by MTT assay relative to control. The format is functional.
The test system of data set [12] is MCF7. Briefly: Cytotoxicity against human MCF7 cells assessed as restoration of cell viability loss at IC50 after 24 hrs in presence of AC927 by MTT assay. The format is functional, cell-based. The method, boiled down: (§3)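 MCF-7 cells given the test agent at its viability-reducing concentration together with 1 μM σ1 agonist (+)-pentazocine or 1 μM σ2 antagonist 1-phenethylpiperidine (AC927); viability read by MTT.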

The subject of data set [13] is MCF7. Put plainly: Cytotoxicity against human MCF7 cells assessed as restoration of cell viability loss at IC50 after 24 hrs in presence of PTZ by MTT assay. The format is functional, cell-based. In short, it runs like this:
as §3

Structures are written as SMILES. Calls of active or inactive are those of the source. The calls are words filed in the database; no cut-off is given here.

The IC50 is the concentration that inhibits the measured activity by half. In general, Ki refers to a dissociation constant, usually derived from enzyme kinetics or from competition with a known ligand. By inhibition is commonly meant the relative decrease from the control value, in per cent.

T1 sequence (Q5BJF2 whole entry): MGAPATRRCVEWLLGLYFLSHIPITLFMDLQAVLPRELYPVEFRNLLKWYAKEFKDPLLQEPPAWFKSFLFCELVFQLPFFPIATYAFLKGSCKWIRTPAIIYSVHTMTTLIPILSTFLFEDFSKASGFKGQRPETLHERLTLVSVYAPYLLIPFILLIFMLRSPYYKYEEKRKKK
Sequence of Sigma non-opioid intracellular receptor 1 (Q60492 whole entry): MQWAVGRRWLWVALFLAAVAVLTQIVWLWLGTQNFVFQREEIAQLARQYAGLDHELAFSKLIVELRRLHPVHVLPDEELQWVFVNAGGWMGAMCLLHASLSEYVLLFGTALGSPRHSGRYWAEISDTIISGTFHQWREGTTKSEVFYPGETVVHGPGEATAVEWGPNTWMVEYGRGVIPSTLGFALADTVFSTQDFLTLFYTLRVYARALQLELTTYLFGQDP
Sequence of Sigma non-opioid intracellular receptor 1 (Cavia porcellus) (Q60492 whole entry): as above

`Cc1ccc(C(=O)NCCCCN2CCC(Cc3ccccc3)CC2)cc1`: the IC50 in [1] amounted to 87000 nM. Besides, in data set [2], the Activity is listed as less than 50%. Further, the Ki in data set [3] is 127 nM; in data set [4], 62 nM.

Regarding `Cc1ccc(C(=O)O)cc1` [4-METHYLBENZOIC ACID], the IC50 in data set [1] is greater than 100000 nM. Moreover, the inhibition in data set [5] and in [6] was less than 50% throughout. In addition, the Activity in data set [2] is less than 50%. For the same compound, the Ki in data set [3] and in [4] was greater than 10000 nM in each case.

As to `O=C(NCCN1CCC(Cc2ccccc2)CC1)c1cccc(CO[N+](=O)[O-])c1`, the Drug metabolism in data set [7] was 13 µM. For the same compound, the results for the half-maximal inhibitory concentration (IC50) in [1], in data set [9] and in data set [10] were 36000 nM, 59000 nM and greater than 100000 nM, respectively. In data set [8], the Activity is reported as less than 50%. The Ki worked out at 330 nM in [3] and 49 nM in [4].

Consider `O=C(NC1CCN(Cc2ccccc2)CC1)c1ccc(CO[N+](=O)[O-])cc1`, for which the Drug metabolism in [7] stood at 6.3 µM. In addition, the half-inhibitory concentration (IC50) in data set [1], in data set [9] and in data set [10] was greater than 100000 nM each time. Besides, the Activity in [8], in [2] and in data set [11] was less than 50% in each case. Moreover, the figures for the inhibition constant (Ki) in data set [3] and in data set [4] were 270 nM and 22 nM, respectively.

Consider `O=C(NCCCCN1CCC(Cc2ccccc2)CC1)c1ccc(CO)cc1`, for which, in [1], the IC50 is greater than 100000 nM. Besides, the Activity in data set [2] is on record as less than 50%. For the same compound, the inhibition constant Ki in [3] amounted to 2600 nM; in data set [4], 711 nM.

On to `O=C(NCCCCCN1CCC(Cc2ccccc2)CC1)c1cccc(CO[N+](=O)[O-])c1`, for which the inhibition constant (Ki) came out at 142 nM in data set [3] and 50 nM in data set [4].

On to `C[C@@H]1CCO[C@H]2Cn3cc(C(=O)NCc4ccc(F)cc4F)c(=O)c(O)c3C(=O)N12` [DOLUTEGRAVIR], for which the Ki in data set [3] was 18 nM.

Take `O=C(O)c1ccc(CO[N+](=O)[O-])cc1`: the IC50 in data set [1] was greater than 100000 nM. The inhibition in data set [5] and in [6] was less than 50% in each case. In addition, the Activity in data set [2] is on record as less than 50%. Moreover, the Ki in data set [3] and in data set [4] was greater than 10000 nM in each case.

In the case of `O=C(NC1CCN(Cc2ccccc2)CC1)c1cccc(CO[N+](=O)[O-])c1`, the values for the inhibition constant (Ki) in [3] and in data set [4] were 19 nM and 24 nM, respectively.

Regarding `O=C(Cc1cccc(CO[N+](=O)[O-])c1)NC1CCN(Cc2ccccc2)CC1`, the Drug metabolism in data set [7] came to 1.3 µM. Besides, the concentration for half-maximal inhibition (IC50) in data set [1], in data set [9] and in data set [10] was greater than 100000 nM throughout. For the same compound, the Activity in data set [8], in [2] and in data set [11] was less than 50% in each case. In addition, the Ki in data set [3] was 320 nM; in data set [4] it was 19 nM.

As to `O=C(NCCCN1CCC(Cc2ccccc2)CC1)c1ccc(CO[N+](=O)[O-])cc1`, the figures for the Ki in [3] and in [4] were 230 nM and 145 nM, respectively.

For `O=C(NCCCN1CCC(Cc2ccccc2)CC1)c1cccc(CO[N+](=O)[O-])c1`, the values for the inhibition constant (Ki) in [3] and in data set [4] were 93 nM and 64 nM, respectively.

On to `O=C(NCCCCN1CCC(Cc2ccccc2)CC1)c1ccc(CO[N+](=O)[O-])cc1`, for which, in data set [7], the Drug metabolism came out at 13 µM. Besides, the results for the concentration for half-maximal inhibition (IC50) in data set [1], in data set [9] and in data set [10] were 26000 nM, 28000 nM and greater than 100000 nM, respectively. Further, the outcome in data set [12] and in data set [13] was inactive. The Activity in data set [8] is less than 50%. For the same compound, the Ki in data set [3] came to 89 nM; in data set [4], 250 nM.

Consider `O=C(NCCCCCN1CCC(Cc2ccccc2)CC1)c1ccc(CO[N+](=O)[O-])cc1`, for which the Ki in [3] is 70 nM; in [4] it was 93 nM.

Turning to `O=C(Cc1ccc(CO[N+](=O)[O-])cc1)NC1CCN(Cc2ccccc2)CC1`, the Ki in data set [3] was determined as 2510 nM; in data set [4] it was 170 nM.

Consider `O=C(NCCN1CCC(Cc2ccccc2)CC1)c1ccc(CO[N+](=O)[O-])cc1`, for which the figures for the Ki in data set [3] and in data set [4] were 2670 nM and 89 nM, respectively.

As to `O=C(NCCCCN1CCC(Cc2ccccc2)CC1)c1cccc(CO[N+](=O)[O-])c1`, the Ki in data set [3] was determined as 75 nM; in data set [4], 148 nM.

`O=C(O)c1ccc(CO)cc1`: the IC50 in data set [1] is greater than 100000 nM. Also, the inhibition in [5] and in data set [6] was less than 50% throughout. For the same compound, the Activity in data set [2] is recorded as less than 50%. For the same compound, the Ki in [3] and in data set [4] was greater than 10000 nM each time.

Take `COc1cccc2c1C(=O)c1c(O)c3c(c(O)c1C2=O)C[C@@](O)(C(=O)CO)C[C@@H]3O[C@H]1C[C@H](N)[C@H](O)[C@H](C)O1` [DOXORUBICIN]: the Activity in data set [8] was less than 50%. Moreover, the half-maximal inhibitory concentration (IC50) in [9] was 21000 nM; in data set [10], greater than 100000 nM.
